Data set [1] concerns Mus musculus. Description: Antidiabetic activity in streptozotocin-induced diabetic C57BL/6 mouse model assessed as decrease in blood glucose level at 20 mg/kg, ip administered for 5 consecutive days with streptozotocin followed by 2 more weeks compound addition without streptozotocin measured every 3 day of compound dosing by glucometer relative to control. It is filed as functional, organism-based. Put shortly: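 Ten-week-old male C57BL/6 mice given STZ 50 mg/kg i.p. (in Na-citrate) once daily for 5 days, together with test agent 20 mg/kg i.p. (2 mg/ml in 10% DMSO/saline; n = 7) or vehicle (n = 6). Dosing without STZ then continued for 2 more weeks. Fasting (5 h) tail blood glucose read by glucometer every third day.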

Data set [2] can be described thus: Effect on growth rate of rat INS-1 cells at 2.5 to 10 uM after 72 hrs by CellTiter-Glo assay relative to control. It is filed as cell-based. The following applies: ins1, 72 h. Put shortly:
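INS-1 cells grown with compound alone (no stressor) and viability/growth read by CellTiter-Glo, compared with DMSO-treated cells.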
On the technique in general: Cellular ATP, detected with luciferase, serves as a proxy for viable cell number.

Data set [3] is described as follows: Effect on 2.5 mM glucose-stimulated insulin secretion in rat INS-1 cells preincubated for 24 hrs followed by glucose addition and subsequent incubation for 45 mins by ELISA. It is filed as ADME, cell-based. The conditions noted are these: ins1, 0.75 h. Put shortly:
(§1)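 INS-1 cells seeded at 1 × 10⁵/well and treated 24 h with compounds (with or without Tm). They were washed in Krebs-HEPES buffer pH 7.4 with 1% BSA, preincubated 1 h in 2.5 mM glucose, then stimulated 45 min with 2.5 or 20 mM glucose. Secreted insulin was measured by ELISA and normalized to Bradford total protein. The index is 20 mM/2.5 mM secretion from triplicate wells.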

Data set [4] relates to INS1. Description: Cytoprotective activity in endoplasmic reticulum stressed rat INS-1 cells assessed as rescue from tunicamycin-mediated reduction in cell survival after 72 hrs by CellTiter-Glo assay. The following applies: INS1, 72 h.
The target of data set [5] is DNA damage-inducible transcript 3 protein (Mus musculus) (UniProt P35639). The experiment in a line: Inhibition of endoplasmic reticulum stress-induced CHOP activity in tunicamycin-treated C57BL/6 mouse primary pancreatic islet beta cells assessed as DNA fragmentation at 10 uM after 24 hrs by TUNEL assay (reference value: 40.4%). Further details: scale not given: the % may be the effect or the level left. Put shortly: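 Primary islet cells from C57BL/6 mice were cultured in CMRL-1066/10% FBS and treated 24 h with Tm 1 μg/ml plus 10 μM compound or DMSO. Cells were fixed in 4% PFA, permeabilized in Triton/citrate, TUNEL-stained (1 h, 37°C), and co-stained for insulin and DAPI. TUNEL+ insulin+ cells were counted as mean ± SD of five wells (~50 islets, 3 mice).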

In data set [6] the test system is INS1. Description: Cytoprotective activity in endoplasmic reticulum stressed rat INS-1 cells assessed as rescue from tunicamycin-mediated reduction in cell viability at 10 uM after 72 hrs by CellTiter-Glo assay relative to control. It is filed as functional. Put shortly:
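INS-1 cells seeded at 3 × 10³/well and exposed for 72 h to Tm 0.1 μg/ml plus compound. Viability measured as ATP by CellTiter-Glo. Tm alone was set to 0% and DMSO without Tm to 100% rescue. Values are the mean of three experiments. EC50 was derived for survival.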

Data set [7] relates to Mus musculus. The experiment in a line: Antidiabetic activity in streptozotocin-induced diabetic C57BL/6 mouse model assessed as increase in level of insulin-positive beta cells per pancreatic islet at 20 mg/kg, ip administered for 5 consecutive days with streptozotocin followed by 2 more weeks compound addition without streptozotocin measured post last dose by DAPI staining-based confocal microscopy relative to control. It is filed as functional, organism-based.

Data set [8] can be described thus: Cytoprotective activity against endoplasmic reticulum stress-induced cell death in tunicamycin-treated CHOP knock out C57BL/6 mouse primary pancreatic islet beta cells assessed as DNA fragmentation at 10 uM after 24 hrs by TUNEL assay (reference value: 18.7%). The class given is functional. Put shortly: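 Primary islet cells isolated from CHOP−/− knockout mice (age-matched males), cultured in CMRL-1066 with 10% FBS, treated with compound (10 μM) plus tunicamycin (1 μg/ml) for 24 h. Cells fixed in 4% paraformaldehyde, permeabilized with 0.1% Triton X-100 in 0.1% sodium citrate, TUNEL stained (1 h, 37°C), co-stained for insulin and DAPI; % TUNEL+ insulin+ cells counted, five wells, islets from 3 mice.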

Data set [9] can be described thus: Inhibition of endoplasmic reticulum stress-mediated upregulation of CHOP mRNA expression in tunicamycin-treated rat INS-1 cells after 2 to 8 hrs by qRT-PCR method. It is filed as functional, cell-based. The conditions noted are these: INS1. Put shortly:
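INS-1 cells seeded at 4 × 10⁵/well and treated with Tm 0.1 μg/ml plus compound, either for 8 h at indicated concentrations or for indicated times at 10 μM. CHOP mRNA was measured by qRT-PCR with rat primers, normalized to rat cyclophilin A, and reported as fold change.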
A general note: Quantitative PCR measures a nucleic acid by following its amplification.

Data set [10] addresses DNA damage-inducible transcript 3 protein (Mus musculus) (UniProt P35639). The experiment in a line: Inhibition of endoplasmic reticulum stress-induced CHOP activity in mouse BetaTC6 cells assessed as decrease in tunicamycin-induced cell death by measuring cell viability at 2.5 to 20 uM after 72 hrs by CellTiter-Glo assay. The class given is cell-based. The conditions noted are these: Beta-TC6. Put shortly:
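βTC6 mouse insulinoma cells (DMEM, 15% FBS) seeded at 3 × 10³/well and treated 72 h with Tm 0.25 μg/ml plus DMSO or compound. Viability measured by CellTiter-Glo and expressed as fold change versus Tm alone = 1. Means ± SD of triplicates.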

Data set [11] deals with DNA damage-inducible transcript 3 protein (Rattus norvegicus) (UniProt Q62857). The experiment in a line: Inhibition of endoplasmic reticulum stress-induced CHOP activity in rat INS-1 cells assessed as suppression of tunicamycin-induced caspase-3 cleavage at 20 uM after 2 to 24 hrs by Western blot method. It is filed as cell-based. The conditions noted are these: INS1. Put shortly:
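INS-1 cells seeded at 8 × 10⁵ per 60-mm dish and treated with or without compound, with or without Tm, for the indicated times. Lysates (20 μg protein) were run on 7% SDS-PAGE and blotted with anti-caspase-3 and anti-PARP (1:1000) to detect cleavage. α-Tubulin served as loading control.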
In general terms: A western blot detects proteins with antibodies after separation by electrophoresis.

Data set [12] shares this target. Description: Inhibition of endoplasmic reticulum stress-induced CHOP activity in tunicamycin-treated rat INS-1 cells assessed as DNA fragmentation at 20 uM after 24 hrs by TUNEL assay (reference value: 15%). Further details: scale not given: the % may be the effect or the level left. The conditions noted are these: INS1. It is filed as cell-based. Put shortly: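 INS-1 cells seeded at 4 × 10⁴/well and treated 24 h with Tm 0.1 μg/ml plus 20 μM compound. Cells were fixed in 4% PFA, permeabilized, TUNEL-stained 1 h at 37°C, counterstained with DAPI, and imaged by high-content imaging. TUNEL+ percentage is mean ± SD of five images.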

For data set [13] the target is unchanged. Description: Inhibition of endoplasmic reticulum stress-induced CHOP activity in rat INS-1 cells assessed as restoration of tunicamycin-mediated reduction of 20 mM glucose-stimulated insulin secretion preincubated for 24 hrs followed by glucose addition and subsequent incubation for 45 mins by ELISA. The class given is cell-based. The conditions noted are these: INS1. Put shortly:
as §1

For data set [14], the system named is Mus musculus. The experiment in a line: Antidiabetic activity in streptozotocin-induced diabetic C57BL/6 mouse model assessed as total pancreatic islet area at 20 mg/kg, ip administered for 5 consecutive days with streptozotocin followed by 2 more weeks compound addition without streptozotocin measured post last dose by DAPI staining-based confocal microscopy (reference value: 21.3 +/- 4.4%). It is filed as functional.

Data set [15] can be described thus: Effect on 20 mM glucose-stimulated insulin secretion in rat INS-1 cells preincubated for 24 hrs followed by glucose addition and subsequent incubation for 45 mins by ELISA. The class given is ADME, cell-based. The conditions noted are these: ins1, 0.75 h. Put shortly: as §1

SMILES strings stand for the structures. Active and inactive are the calls of the source. No cut-off for these calls is given here.

Sequence of DNA damage-inducible transcript 3 protein (Rattus norvegicus) (Q62857 whole entry): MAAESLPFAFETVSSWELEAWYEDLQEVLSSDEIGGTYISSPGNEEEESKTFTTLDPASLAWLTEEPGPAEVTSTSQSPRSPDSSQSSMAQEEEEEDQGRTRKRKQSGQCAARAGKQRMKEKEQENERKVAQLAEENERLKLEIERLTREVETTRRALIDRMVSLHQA
Sequence of DNA damage-inducible transcript 3 protein (Mus musculus) (P35639 whole entry, the tested form may be a part): as the sequence (Q62857 whole entry) above, with A9T, F10L, A70T, S74R, D97E, A111P, A114P, L142Q counted along it

Usually EC50 stands for the concentration at which the effect is half-maximal. Regarding `CCc1ccc(-n2nnc(C(=O)Nc3cccc(F)c3)c2C)cc1`, the result in the data set with Mus musculus [1] and with Mus musculus [7] was Active. In addition, the Activity result is “Non-toxic” in [2]; “Non-toxic” in data set [3]; 9% in data set [5]; 14.6% in data set [8]; 1.5% in data set [12]; 44.2% in the data set on Mus musculus [14]. The Activity result in data set [15] is recorded as “Non-toxic”. Besides, the EC50 with INS1 [4] is 2.8 µM. Besides, the “%max” value in the data set with INS1 [6] came out at 87%. Moreover, the inhibition result in data set [9] was “Dose-dependent effect”. Moreover, the inhibition result in [10], in [11] and in [13] was “Active” in each case.
